Assay outcomes: PubChem BioAssay, Johns Hopkins Ion Channel Center
Sampled rows, rich in hits. Any-hit rate of the full collection: about 3.5%.
RGS4 act: RGS4 potentiators or activators, primary screen, cell-based, HEK293 M3R inducible RGS4, calcium flux; carbachol calcium flux Fluo4; stronger effect = lower value; B-score at 10 µM; 0.92% of 310,000 active; AID 463111, 2010;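 active = B-score of the integrated calcium signal more than 4 SD below the library mean, with starting fluorescence not abnormally high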;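 also: negative B-score means reduced calcium response which marks RGS4 activation or potentiation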
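Material: Inducible-RGS4 HEK293 cells carrying M3 receptor; also added: carbachol at ECmax as muscarinic agonist stimulus; incubation: compound preincubation 20 min at room temperature before agonist; signal: Fluo4-AM (2 µM) calcium-flux fluorescence, kinetic read; measure: integrated calcium ratio converted to B score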
MrgX1 agonist: agonists of human MrgX1 receptor, primary screen, HEK293 cells, Fluo-4 calcium flux; Fluo-4 calcium fluorescence, agonist mode; stronger effect = higher value; B-score at 10 µM; 0.44% of 310,000 active; Mas-related G-protein coupled receptor member X1 (Homo sapiens), Q96LB2;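 active = calcium response B-score plate-corrected fluorescence ratio at least 3 library SD, with starting fluorescence B-score inside 5 SD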
Target sequence (Q96LB2 whole entry, looked up): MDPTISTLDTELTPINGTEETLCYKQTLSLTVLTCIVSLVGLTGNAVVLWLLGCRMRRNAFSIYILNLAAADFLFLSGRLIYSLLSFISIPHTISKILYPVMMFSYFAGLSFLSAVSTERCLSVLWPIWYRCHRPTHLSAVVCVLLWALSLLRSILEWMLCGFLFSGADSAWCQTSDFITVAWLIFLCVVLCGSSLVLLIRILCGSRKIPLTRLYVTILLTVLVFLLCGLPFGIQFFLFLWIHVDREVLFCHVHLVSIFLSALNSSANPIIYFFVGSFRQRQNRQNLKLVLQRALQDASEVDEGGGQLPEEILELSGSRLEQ
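Material: MrgX1-expressing HEK293 cells; input: 15,000 cells per well; doses: test compound given as first of three sequential additions; schedule: overnight plating before 1 h dye loading; technique: Fluo-4 NW calcium-flux fluorescence, kinetic read; evaluation: baseline-normalised fluorescence change ratio, B-scored; control set: plate-wise positive and negative controls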
RGS4 block: RGS4 inhibitors, primary screen, cell-based, HEK293 M3R inducible RGS4, calcium flux | Regulator of G-protein signaling 4 (Homo sapiens), P49798 | Fluo-4 calcium flux; stronger effect = higher value; triggered by carbachol at its EC20 | B-score at 10 µM | 0.45% of 310,000 active | AID 463165, 2010;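 active = B-score, a plate-corrected calcium signal, over three deviations above library mean, with baseline fluorescence within five deviations of library mean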;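 also: RGS4 expression induced by doxycycline in cells with stable M3 receptor; B-score is computed from the integrated fluorescence ratio over baseline after carbachol; higher B-score means a larger calcium signal and so more RGS4 inhibition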
Target sequence (P49798 whole entry, looked up): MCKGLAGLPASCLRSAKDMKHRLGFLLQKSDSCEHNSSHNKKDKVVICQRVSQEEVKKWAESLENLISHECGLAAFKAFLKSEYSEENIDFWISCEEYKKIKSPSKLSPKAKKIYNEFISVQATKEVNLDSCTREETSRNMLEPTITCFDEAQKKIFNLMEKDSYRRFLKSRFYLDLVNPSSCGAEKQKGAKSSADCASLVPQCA
MrgX1 antagonist: antagonists of human MrgX1 receptor, primary screen, HEK293 cells, Fluo-4 calcium flux; Mas-related G-protein coupled receptor member X1 (Homo sapiens), Q96LB2; BAM8-22 antagonism; stronger effect = lower value; B-score at 10 µM; 1.3% of 310,000 active;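 active = calcium-response B-score plate-corrected more than 3 library SD below zero, starting fluorescence within 5 deviations, no agonist response on first addition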;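 also: peak minus trough fluorescence over baseline after final BAM8-22 challenge near maximal dose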
MrgX1 PAM: positive allosteric modulators of MrgX1, primary screen, HEK293 cells, Fluo-4 calcium flux; B-score at 10 µM; AID 588675, 2011; FDSS; stronger effect = higher value; Mas-related G-protein coupled receptor member X1 (Homo sapiens), Q96LB2; 0.63% of 310,000 active;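 active = plate-corrected calcium response at least 3 library SD above typical, normal starting fluorescence, not activating the receptor alone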;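 also: compound read alongside a low EC10 to EC30 dose of BAM8-22 agonist; peak minus trough fluorescence over baseline measured at the second addition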
MrgX1 antag conf: MrgX1 receptor antagonists, duplicate retest, confirmation, HEK293 cells, Fluo-4 calcium flux; AID 602420, 2012; BAM8-22 calcium flux; stronger effect = lower value; 19% of 2,300 active; shares compounds with MrgX1 antagonist; remaining BAM8-22 calcium response % of control (stronger effect = lower value), % at 10 µM;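 active = remaining agonist calcium response no higher than 100% minus 3 SD of agonist-only control wells, with starting fluorescence near control levels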;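 also: agonist BAM8-22 given at a near maximal EC90 to ECmax level; peak minus minimum fluorescence divided by baseline after agonist addition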
HEK293 Ca flux: nonspecific calcium signal in parental HEK293, confirmation, counter-screen for MrgX1 antagonist project, parental HEK293 cells, Fluo-4 calcium flux; 2% of 4,000 active; Fluo-4 calcium fluorescence, FDSS; fluorescence ratio F(max-min)/F0 at 10 µM; shares compounds with MrgX1 antagonist;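 active = duplicate-averaged calcium fluorescence ratio at least three times the standard deviation of buffer wells, a nonspecific response in parental cells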
HEK293 Ca counter: calcium response in parental HEK293 cells, primary screen, counter-screen for MrgX1 allosteric activator project, cell-based, Fluo-4 calcium flux, duplicate; 0.4% of 4,000 active; shares compounds with MrgX1 antagonist; Fluo-4 fluorescence ratio; stronger effect = higher value; fluorescence ratio F(max-min)/F0 at 10 µM; AID 624114, 2012;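 active = calcium fluorescence ratio, averaged over duplicates, at least 3 SD of the buffer-well ratio, meaning a nonspecific response in receptor-free cells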;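 also: untransfected parental HEK293 lacking MrgX1 used as counterscreen for MrgX1 allosteric activators; fluorescence change taken during the second addition on a kinetic imager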
HEK293 Ca cntr2: calcium response in parental HEK293 cells, primary screen, counter-screen for MrgX1 agonist project, cell-based, Fluo-4 calcium flux, duplicate, agonist mode; shares compounds with MrgX1 antagonist; Fluo-4 calcium fluorescence (FDSS); stronger effect = higher value; fluorescence ratio F(max-min)/F0 at 10 µM; 8.7% of 4,000 active; AID 624115, 2012;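 active = calcium fluorescence ratio at least three times the spread of buffer wells, meaning a non-specific response in parental cells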
* = called active by the depositor; i = inactive; x = not tested or not shown.

SMILES | RGS4 act | MrgX1 agonist | RGS4 block | MrgX1 antagonist | MrgX1 PAM | MrgX1 antag conf | HEK293 Ca flux | HEK293 Ca counter | HEK293 Ca cntr2
C/C=C(\C)CN1CCC(Oc2cccc(C(=O)NCc3ccccn3)c2)CC1 | i | i | i | i | i | x | x | x | x
Cc1cc(C)[n+](Cc2ccccc2)cc1C(N)=O | i | i | i | i | i | x | x | x | x
CC(=O)NS(=O)(=O)c1ccc(NC(=S)NC(=O)Cc2ccccc2)cc1 | i | i | i | -6.05* | i | i | i | i | i
CC(O)[C@H]1CNC(=O)C(=O)N1CCC12CC3CC(CC(C3)C1)C2 (stereo not given in full) | i | i | i | i | i | x | x | x | x
Nc1nnnn1/N=C/C(Br)=C/c1ccccc1 | i | i | i | -5.11* | i | i | i | i | i
CC(=O)Nc1ccc(NC(=O)CC(C)n2ccnc2)cc1 (stereo not given) | i | i | i | -7* | i | i | i | i | i
COC(=O)c1sc(-c2ccc(C(C)(C)C)cc2)cc1NC(=O)c1ccccc1C(=O)O | i | i | i | -7.06* | i | 70.4%* | i | i | 99.5*
O=C(c1cc(N2CCOCC2)c(F)cc1[N+](=O)[O-])N1CCOCC1 | i | i | i | i | i | x | x | x | x
O=C(O)CCC(=O)Nc1ccc(C(=O)OCC(=O)c2ccc(Cl)cc2Cl)cc1 | i | i | i | i | i | x | x | x | x
CC(=O)CCc1oc2ccc([N+](=O)[O-])cc2c1-c1ccc(C)o1 | i | i | i | i | i | x | x | x | x
Cc1ccc2c(c1)nnn2C1CCN(S(=O)(=O)c2ccc(C(=O)N(C)C)cc2)CC1 | i | i | i | -7.04* | i | i | i | i | i
Cc1sc2nc(CSc3ccccc3)nc(N3CCC(C(N)=O)CC3)c2c1C | i | i | i | -11* | i | i | i | i | i
Cc1ccc(SCCNS(C)(=O)=O)cc1 | i | i | i | -5.07* | i | i | i | i | i
CN(C)S(=O)(=O)c1ccc(C(=O)Nc2ccn(C)n2)cc1 | i | i | i | i | i | x | x | x | x
CCCOc1ccc(/C(O)=C2\C(=O)C(=O)N(c3ccccn3)C2c2ccccc2F)cc1C (stereo not given) | i | i | i | i | i | x | x | x | x
CC1(C)Cc2c(C#N)c(NCc3ccco3)nc(-c3ccco3)c2CO1 | i | i | i | i | i | x | x | x | x
COc1ccc(N(CC(=O)NC2CCCCC2)C(=O)c2ccc(C)s2)cc1OC | i | i | i | i | i | x | x | x | x
CN1CCN(C(=O)c2cnn(-c3ccccc3)c2NC(=O)c2cccs2)CC1 | i | i | i | -5.86* | i | i | i | i | i
CSc1ccccc1NC(=O)CCn1c(=O)sc2ccccc21 | i | i | i | -6.32* | i | i | i | i | i
